AF4-AF9 inh: MLL-AF4/AF9 protein interaction inhibition; P42568; AlphaScreen, biotin-AF4 peptide binding to FLAG-AF9; inhibition, % at 10 µM; 350,000 compounds, 0.47% hits; AID 651704;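 active = every replicate reaching a set inhibition limit, whatever the replicate mean, cut at about 25% in these data; inconclusive = mean inhibition reaches that limit but some replicates miss it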;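 also: 0% = plate neutral control median and 100% = total signal loss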
Target sequence (P42568 whole entry, looked up): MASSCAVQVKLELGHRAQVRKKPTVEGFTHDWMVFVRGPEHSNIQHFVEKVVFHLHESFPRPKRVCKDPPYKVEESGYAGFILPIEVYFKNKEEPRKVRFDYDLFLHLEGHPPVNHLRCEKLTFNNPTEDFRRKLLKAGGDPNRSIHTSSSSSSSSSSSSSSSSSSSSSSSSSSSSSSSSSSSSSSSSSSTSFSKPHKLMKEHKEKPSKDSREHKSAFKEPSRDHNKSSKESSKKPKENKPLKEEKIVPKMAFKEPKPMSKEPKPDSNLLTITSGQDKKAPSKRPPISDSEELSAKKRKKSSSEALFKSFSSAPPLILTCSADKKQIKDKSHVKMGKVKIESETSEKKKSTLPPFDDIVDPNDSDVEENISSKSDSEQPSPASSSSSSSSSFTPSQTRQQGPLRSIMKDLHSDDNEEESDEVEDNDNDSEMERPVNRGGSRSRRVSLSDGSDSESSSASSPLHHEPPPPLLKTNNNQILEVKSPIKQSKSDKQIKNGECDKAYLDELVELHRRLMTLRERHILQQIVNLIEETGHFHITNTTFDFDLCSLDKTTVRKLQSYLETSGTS
ERp5 inh: blocks human ERp5 reductase activity on insulin; inhibition, % at 9.99 µM; ERp5 insulin aggregation, absorbance 650 nm, 90 min; Q15084; 350,000 compounds, 0.05% hits;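 active = mean replicate inhibition above about 25%, with every replicate also reaching it, limit read from the data, passing the limit was not always enough; inconclusive = only one of those two criteria met; inactive = neither criterion met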
PDI inh: PDI (human) enzyme inhibition | 350,000 compounds, 0.052% hits | PDI insulin aggregation turbidity, A650, 90 min | inhibition, % at 10 µM | P07237;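 active = mean inhibition across replicates of 30% or more, whatever share of single replicates reach that level; inconclusive = mean inhibition below 30% while every single replicate reaches 30%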
FGF22 binding: shifts melting point of recombinant human FGF22; activity (Tm shift, normalised), % at 9.99 µM; 340,000 compounds, 1.5% hits; Q9HCT0; recombinant FGF22 thermal shift, SYPRO orange fluorescence; percent of sucrose octasulfate shift, DMSO zero;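 active = mean Tm shift, scaled 0 neutral to 100 positive control, at about 1.3% or above, every replicate too, limit read from the data; inconclusive = no clear call, values can overlap the other calls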
FN deposition inh: fibronectin deposition inhibition; AH1F fibroblasts, Alexa488-fibronectin deposition fluorescence, overnight; inhibition, % at 12.6 µM; 350,000 compounds, 0.086% hits; AID 743247;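 active = mean inhibition across replicates of 30% or more, regardless of how many single replicates reach that level; inconclusive = mean under 30% yet at least half of replicates reach 30%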;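 also: positive control wells lacked labelled fibronectin entirely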
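Material – AH1F fibroblast monolayer, labelled fibronectin deposition · Reagent – labelled fibronectin 24 nM · Timing – 1 h adhesion, overnight exposure · Measured by – fluorescence at 485 nm excitation, 525 nm emission · Read-out – inhibition of fibronectin deposition signal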
ARNT-TACC3 inh: disrupts binding between human ARNT and TACC3. inhibition, % at 9.99 µM. AlphaScreen His-ARNT PAS-B/GST-TACC3 binding, luminescence; TACC3 fragment carries E629A point mutation. Q9Y6A5. 390,000 compounds, 0.66% hits;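 active = mean inhibition of replicates at least 50% and at least half of replicates each reaching 50%; inconclusive = half or more replicates reach 50% but mean below 50%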;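 also: 0% = complete ARNT plus TACC3 wells and 100% = ARNT alone without TACC3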
AlphaScreen ctr: AlphaScreen artifact in ARNT/TACC3 counter-screen. AC50, µM (titrated, usually from 68 µM), without a hit: at the top dose activity change, negative = signal decrease. 1,200 compounds, 50% hits. shares compounds with ARNT-TACC3 inh. His-ARNT PASB-GST AlphaScreen artifact counter-screen, luminescence;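 active = every separate test run was called active for a drop in luminescence, with AC50 within twice the top valid dose, actives reach about 71 µM in these data; inconclusive = the separate test runs disagree in their calls; inactive = all runs inactive, including signal change in the wrong direction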
Active calls of the source: *; ? = inconclusive; / = not tested or not shown; + = active, no number; ! = repeats disagree; [ ] = remark or other dose. An excerpt weighted towards active compounds, which were near 2.1% of everything screened.

SMILES | AF4-AF9 inh | ERp5 inh | PDI inh | FGF22 binding | FN deposition inh | ARNT-TACC3 inh | AlphaScreen ctr
C[C@@H](NC(=O)C[C@H]1C=C[C@@H](NC(=O)Cc2ccccn2)[C@@H](CO)O1)c1ccccc1 | 1.6 | -4.1 | / | 0.0 | 4.0 | -12.2 | /
O=C(Nc1ccc(N2CCN(C(=O)c3ccccc3F)CC2)cc1)c1ncn[nH]1 | -1.0 | 3.2 | -5.8 | 0.1 | -4.9 | 59.2* | -18.2%
C[C@H]1CN([C@@H](C)CO)C(=O)CCCn2cc(nn2)CO[C@H]1CN(C)Cc1ccccc1C(F)(F)F | 0.7 | 1.2 | / | -0.5 | -17.3 | / | /
CC(OC(=O)Cc1c(F)cccc1Cl)C(=O)NC1(C#N)CCCCC1 (stereo not given) | 0.5 | -0.3 | -5.2 | -0.1 | -3.8 | + | -8.2%
COc1ccccc1Nc1nc(N)nc(CN2CCOCC2)n1 | 0.6 | -5.0 | -12.1 | -0.1 | 1.4 | 36.2 | /
C[C@@H]1CN([C@H](C)CO)C(=O)c2cc(NC(=O)Nc3ccc(C(F)(F)F)cc3)ccc2O[C@@H](C)CCCCO[C@@H]1CN(C)Cc1ccc2c(c1)OCO2 | 1.7 | -4.3 | / | -0.9 | 4.5 | 56.4* | 25.5µM*
O=C(c1ccccc1F)N1CC[C@@H]2[C@H]1c1cc(-c3ccccc3)ccc1N[C@@H]2CO | -11.6 | -0.5 | / | -0.2 | 4.8 | -5.8 | /
CCNC(=O)C[C@@H]1CC[C@H]2[C@@H](COC[C@@H](O)CN2C(=O)Nc2c(C)noc2C)O1 | -2.5 | 4.4 | / | 0.0 | -5.7 | -10.5 | /
Cc1ccc(C(=O)Nc2nc(-c3ccccn3)cs2)s1 | 1.2 | -2.7 | -3.6 | 0.6 | 8.7 | 54.4* | 37.6µM*
O=C(Nc1ccccc1)N1CCCCN2[C@H](C1)[C@H](c1ccc(C#CC3CC3)cc1)[C@@H]2CO | 1.8 | -8.8 | / | 0.5 | / | + | -32.2%[38 µM]
O=C(N[C@H]1CC[C@@H](CCn2cc(-c3ccccn3)nn2)O[C@@H]1CO)c1ccc(F)cc1 | -2.8 | -6.0 | / | -0.7 | / | 112.0* | 44.9µM*
O=C(Oc1c(CN2CCOCC2)cc(Cl)c2cccnc12)c1cccs1 | 5.0 | 17.7 | -1.4 | -0.2 | -0.9 | 64.8* | -21.0%
Cc1ccc(C(=O)Oc2ccc(/C=C3\C(=N)N4N=C(N5CCOCC5)SC4=NC3=O)cc2)cc1 | ? | -5.5 | / | 0.1 | -0.8 | 56.3* | -27.0%
O=C(C[C@H]1CC[C@@H](NC(=O)CN2CCOCC2)[C@@H](CO)O1)NC1CCCCC1 | -2.2 | 0.7 | / | 0.1 | 8.8 | -15.7 | /
Cc1nc2nc[nH]n2c(=O)c1NS(=O)(=O)c1ccc(F)cc1 | -1.4 | 6.1 | -3.4 | 0.0 | -1.8 | -19.0 | /
OCCN1CCN(Cc2cc(Cl)c3cccnc3c2O)CC1 | / | / | 1.2 | / | / | 63.3* | 8.47µM*
N#Cc1cc(Cl)c(N2CCOCC2)cc1C#N | / | / | -8.3 | / | / | -2.3 | /
Cc1c(C(=O)Nc2nc(-c3ccccn3)cs2)oc2ccccc12 | / | / | -0.5 | / | / | / | /
C=C1c2cccc(O)c2C(=O)C2C(=O)[C@]3(O)C(=O)C(C(N)=O)C(=O)[C@@H](N(C)C)[C@@H]3[C@@H](O)[C@H]12 (stereo not given in full) | 3.5 | 0.6 | 14.2 | -0.2 | / | 54.3* | -18.6%
CN(C)c1ccc(N2CC(C)(C)C2=O)cc1 | -0.6 | 3.9 | -0.9 | 41.8 | -3.2 | 8.6 | /
CC(=O)Nc1ccc2c(c1)CC(=O)N(C)C[C@H](C)[C@@H](CN(C)C(=O)OC(C)(C)C)O2 | / | / | / | / | -14.9 | / | /
COc1cccc(/C=N/Nc2nccnc2Cl)c1O | 3.8 | -0.5 | -5.4 | -0.3 | 15.6 | / | /
COc1cccc(/C=N/NC(=O)c2c(-c3ccccc3)noc2C)c1O | / | / | 0.6 | / | / | / | /
CC(=O)c1ccc(NS(=O)(=O)c2ccccc2)cc1 | / | / | 3.6 | / | / | -14.0 | /
c1ccc(-c2nnc(-c3ccccn3)nc2NCCCN2CCOCC2)cc1 | / | / | / | / | / | / | 1.1µM*
Cc1ccc(NS(=O)(=O)c2ccc(C(=O)NNC(=O)c3ccccc3O)cc2)cc1 | -13.4 | -1.2 | -16.2 | -0.5 | 3.9 | 24.0 | /
Cc1ccc(NC(=O)CSc2n[nH]c(-c3ccccn3)n2)cc1 | -8.7 | 0.7 | 5.8 | 0.2 | 4.0 | 69.5* | 9.15µM*
O=C(Oc1ccc(Cl)c2cccnc12)c1cccnc1 | -2.2 | 2.2 | 10.3 | 0.0 | 2.9 | 68.6* | 50.1µM*
CCOc1cc(/C=N/Nc2ncc(C)c(=O)[nH]2)ccc1O | -1.8 | 4.8 | 9.6 | -0.9 | 3.6 | 54.4* | -24.2%
COc1ccc(NC(=O)Nc2ccc3c(c2)CC(=O)N([C@@H](C)CO)C[C@@H](C)[C@@H](CN(C)C(=O)Nc2ccc(OC)cc2)O3)cc1 | 0.7 | 5.6 | / | -0.3 | / | 0.0 | /

Bioassay records: PubChem, Broad Institute
